In brackets after ≈: the same amount, converted by molar mass.
Key:
Assay type in all cases: functional
Enterococcus faecalis [1] = test: Antibacterial activity against Enterococcus faecalis 14-2 after 18 to 24 hrs
How it was run: (§1)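 MIC by standard NCCLS reference procedure (M100-S11); lowest concentration of compound inhibiting visible bacterial growth after incubation at 35 °C for 18–24 h, read as complete inhibition of growth. Ciprofloxacin, levofloxacin and moxifloxacin run alongside as reference agents.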

Enterococcus faecium [2] = test: Antibacterial activity against Enterococcus faecium 14-1 after 18 to 24 hrs; how it was run: as §1
Enterococcus faecium [3] = test: Antibacterial activity against Enterococcus faecium 14-2 after 18 to 24 hrs; how it was run: as §1
Enterococcus faecium [4] = test: Antibacterial activity against Enterococcus faecium 14-5 after 18 to 24 hrs; how it was run: as §1
Enterococcus faecium [5] = test: Antibacterial activity against Enterococcus faecium 14-6 after 18 to 24 hrs; how it was run: as §1
[6] = system: Mycobacterium tuberculosis; test: Antimycobacterial activity against Mycobacterium tuberculosis H37Rv ATCC 27294 by alamar blue assay
How it was run: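 Microplate Alamar Blue Assay; MIC is the lowest concentration giving ≥90% reduction in fluorescence relative to the mean of replicate bacterium-only controls. MDR strain 6133 is resistant to isoniazid and rifampicin.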

Escherichia coli [7] = test: Antibacterial activity against Escherichia coli ATCC 25922 after 18 to 24 hrs; how it was run: as §1
Escherichia coli [8] = test: Antibacterial activity against ESBL-positive Escherichia coli 14-1 after 18 to 24 hrs; how it was run: as §1
Escherichia coli [9] = test: Antibacterial activity against ESBL-positive Escherichia coli 14-2 after 18 to 24 hrs; how it was run: as §1
Escherichia coli [10] = test: Antibacterial activity against Escherichia coli 14-1 after 18 to 24 hrs; how it was run: as §1
Escherichia coli [11] = test: Antibacterial activity against Escherichia coli 14-2 after 18 to 24 hrs; how it was run: as §1
Klebsiella pneumoniae [12] = test: Antibacterial activity against ESBL-positive Klebsiella pneumoniae 14-17 after 18 to 24 hrs; how it was run: as §1
Klebsiella pneumoniae [13] = test: Antibacterial activity against ESBL-positive Klebsiella pneumoniae 14-18 after 18 to 24 hrs; how it was run: as §1
Klebsiella pneumoniae [14] = test: Antibacterial activity against ESBL-positive Klebsiella pneumoniae 14-19 after 18 to 24 hrs; how it was run: as §1
Klebsiella pneumoniae [15] = test: Antibacterial activity against Klebsiella pneumoniae 14-1 after 18 to 24 hrs; how it was run: as §1
Klebsiella pneumoniae [16] = test: Antibacterial activity against Klebsiella pneumoniae 14-2 after 18 to 24 hrs; how it was run: as §1
Klebsiella pneumoniae [17] = test: Antibacterial activity against Klebsiella pneumoniae 14-3 after 18 to 24 hrs; how it was run: as §1
Klebsiella pneumoniae [18] = test: Antibacterial activity against Klebsiella pneumoniae 14-4 after 18 to 24 hrs; how it was run: as §1
Pseudomonas aeruginosa [19] = test: Antibacterial activity against Pseudomonas aeruginosa ATCC 27853 after 18 to 24 hrs; how it was run: as §1
Pseudomonas aeruginosa [20] = test: Antibacterial activity against Pseudomonas aeruginosa 14-9 after 18 to 24 hrs; how it was run: as §1
Pseudomonas aeruginosa [21] = test: Antibacterial activity against Pseudomonas aeruginosa 14-14 after 18 to 24 hrs; how it was run: as §1
Pseudomonas aeruginosa [22] = test: Antibacterial activity against Pseudomonas aeruginosa 14-15 after 18 to 24 hrs; how it was run: as §1
Pseudomonas aeruginosa [23] = test: Antibacterial activity against Pseudomonas aeruginosa 14-16 after 18 to 24 hrs; how it was run: as §1
Pseudomonas aeruginosa [24] = test: Antibacterial activity against Pseudomonas aeruginosa 14-19 after 18 to 24 hrs; how it was run: as §1
Staphylococcus aureus [25] = test: Antibacterial activity against Staphylococcus aureus CMCC 26003 after 18 to 24 hrs; how it was run: as §1
Staphylococcus aureus [26] = test: Antibacterial activity against methicillin-sensitive Staphylococcus aureus 14-1 after 18 to 24 hrs; how it was run: as §1
Staphylococcus aureus [27] = test: Antibacterial activity against methicillin-sensitive Staphylococcus aureus 14-2 after 18 to 24 hrs; how it was run: as §1
Staphylococcus aureus [28] = test: Antibacterial activity against methicillin-sensitive Staphylococcus aureus 14-3 after 18 to 24 hrs; how it was run: as §1
Staphylococcus aureus [29] = test: Antibacterial activity against methicillin-sensitive Staphylococcus aureus 14-4 after 18 to 24 hrs; how it was run: as §1
Staphylococcus aureus [30] = test: Antibacterial activity against methicillin-resistant Staphylococcus aureus 14-4 after 18 to 24 hrs
Staphylococcus aureus [31] = test: Antibacterial activity against methicillin-resistant Staphylococcus aureus 14-5 after 18 to 24 hrs
[32] = system: Staphylococcus epidermidis; test: Antibacterial activity against methicillin-sensitive Staphylococcus epidermidis 14-2 after 18 to 24 hrs; how it was run: as §1
[33] = system: Staphylococcus epidermidis; test: Antibacterial activity against methicillin-resistant Staphylococcus epidermidis 14-21 after 18 to 24 hrs
[34] = system: Staphylococcus epidermidis; test: Antibacterial activity against methicillin-resistant Staphylococcus epidermidis 14-22 after 18 to 24 hrs
[35] = system: Staphylococcus epidermidis; test: Antibacterial activity against methicillin-resistant Staphylococcus epidermidis 14-37 after 18 to 24 hrs
[36] = system: Staphylococcus epidermidis; test: Antibacterial activity against methicillin-resistant Staphylococcus epidermidis 14-39 after 18 to 24 hrs
Streptococcus pneumoniae = test: Antibacterial activity against Streptococcus pneumoniae ATCC 19615 after 18 to 24 hrs; how it was run: as §1
Enterococcus faecalis [37] = test: Antibacterial activity against Enterococcus faecalis 14-1 after 18 to 24 hrs; how it was run: as §1

Structure (SMILES)	MIC (Enterococcus faecalis [1]) [µg/mL]	MIC (Enterococcus faecium [2]) [µg/mL]	MIC (Enterococcus faecium [3]) [µg/mL]	MIC (Enterococcus faecium [4]) [µg/mL]	MIC (Enterococcus faecium [5]) [µg/mL]	MIC90 [6] [µg/mL]	MIC (Escherichia coli [7]) [µg/mL]	MIC (Escherichia coli [8]) [µg/mL]	MIC (Escherichia coli [9]) [µg/mL]	MIC (Escherichia coli [10]) [µg/mL]	MIC (Escherichia coli [11]) [µg/mL]	MIC (Klebsiella pneumoniae [12]) [µg/mL]	MIC (Klebsiella pneumoniae [13]) [µg/mL]	MIC (Klebsiella pneumoniae [14]) [µg/mL]	MIC (Klebsiella pneumoniae [15]) [µg/mL]	MIC (Klebsiella pneumoniae [16]) [µg/mL]	MIC (Klebsiella pneumoniae [17]) [µg/mL]	MIC (Klebsiella pneumoniae [18]) [µg/mL]	MIC (Pseudomonas aeruginosa [19]) [µg/mL]	MIC (Pseudomonas aeruginosa [20]) [µg/mL]	also measured
NCC1CN(c2nc3c(cc2F)c(=O)c(C(=O)O)cn3[C@@H]2C[C@@H]2F)C/C1=N\OCc1ccc(OC(F)(F)F)cc1 (some centres undefined)	0.5 (≈ 0.881 µM)	4 (≈ 7.05 µM)	4 (≈ 7.05 µM)	8 (≈ 14.1 µM)	4 (≈ 7.05 µM)	0.987 (≈ 1.74 µM)	2 (≈ 3.52 µM)	8 (≈ 14.1 µM)	128 (≈ 226 µM)	128 (≈ 226 µM)	128 (≈ 226 µM)	32 (≈ 56.4 µM)	32 (≈ 56.4 µM)	128 (≈ 226 µM)	128 (≈ 226 µM)	128 (≈ 226 µM)	128 (≈ 226 µM)	128 (≈ 226 µM)	16 (≈ 28.2 µM)	16 (≈ 28.2 µM)	MIC (Pseudomonas aeruginosa [21]): 32 µg/mL (≈ 56.4 µM); MIC (Pseudomonas aeruginosa [22]): 32 µg/mL (≈ 56.4 µM); MIC (Pseudomonas aeruginosa [23]): 32 µg/mL (≈ 56.4 µM); MIC (Pseudomonas aeruginosa [24]): 16 µg/mL (≈ 28.2 µM); MIC (Staphylococcus aureus [25]): < 0.008 µg/mL; MIC (Staphylococcus aureus [26]): 4 µg/mL (≈ 7.05 µM); MIC (Staphylococcus aureus [27]): 0.03 µg/mL (≈ 0.0529 µM); MIC (Staphylococcus aureus [28]): 0.015 µg/mL (≈ 0.0264 µM); MIC (Staphylococcus aureus [29]): 0.06 µg/mL (≈ 0.106 µM); MIC (Staphylococcus aureus [30]): 16 µg/mL (≈ 28.2 µM); MIC (Staphylococcus aureus [31]): 4 µg/mL (≈ 7.05 µM); MIC [32]: 16 µg/mL (≈ 28.2 µM); MIC [33]: 8 µg/mL (≈ 14.1 µM); MIC [34]: 8 µg/mL (≈ 14.1 µM); MIC [35]: 8 µg/mL (≈ 14.1 µM); MIC [36]: 8 µg/mL (≈ 14.1 µM); MIC (Streptococcus pneumoniae): 0.015 µg/mL (≈ 0.0264 µM); MIC (Enterococcus faecalis [37]): 32 µg/mL (≈ 56.4 µM)
Cc1ccc(CO/N=C2\CN(c3nc4c(cc3F)c(=O)c(C(=O)O)cn4[C@@H]3C[C@@H]3F)CC2CN)cc1 (some centres undefined)	< 0.008	0.5 (≈ 1.01 µM)	0.5 (≈ 1.01 µM)	8 (≈ 16.1 µM)	4 (≈ 8.04 µM)	< 0.25	< 0.008	2 (≈ 4.02 µM)	64 (≈ 129 µM)	16 (≈ 32.2 µM)	32 (≈ 64.3 µM)	8 (≈ 16.1 µM)	8 (≈ 16.1 µM)	128 (≈ 257 µM)	64 (≈ 129 µM)	128 (≈ 257 µM)	64 (≈ 129 µM)	128 (≈ 257 µM)	4 (≈ 8.04 µM)	8 (≈ 16.1 µM)	MIC (Pseudomonas aeruginosa [21]): 8 µg/mL (≈ 16.1 µM); MIC (Pseudomonas aeruginosa [22]): 8 µg/mL (≈ 16.1 µM); MIC (Pseudomonas aeruginosa [23]): 8 µg/mL (≈ 16.1 µM); MIC (Pseudomonas aeruginosa [24]): 8 µg/mL (≈ 16.1 µM); MIC (Staphylococcus aureus [25]): < 0.008 µg/mL; MIC (Staphylococcus aureus [26]): 2 µg/mL (≈ 4.02 µM); MIC (Staphylococcus aureus [27]): < 0.008 µg/mL; MIC (Staphylococcus aureus [28]): < 0.008 µg/mL; MIC (Staphylococcus aureus [29]): 0.015 µg/mL (≈ 0.0302 µM); MIC (Staphylococcus aureus [30]): 8 µg/mL (≈ 16.1 µM); MIC (Staphylococcus aureus [31]): 4 µg/mL (≈ 8.04 µM); MIC [32]: 8 µg/mL (≈ 16.1 µM); MIC [33]: 4 µg/mL (≈ 8.04 µM); MIC [34]: 2 µg/mL (≈ 4.02 µM); MIC [35]: 8 µg/mL (≈ 16.1 µM); MIC [36]: 16 µg/mL (≈ 32.2 µM); MIC (Streptococcus pneumoniae): < 0.008 µg/mL; MIC (Enterococcus faecalis [37]): 32 µg/mL (≈ 64.3 µM)
NCC1CN(c2nc3c(cc2F)c(=O)c(C(=O)O)cn3[C@@H]2C[C@@H]2F)C/C1=N\OCc1ccc([N+](=O)[O-])cc1 (some centres undefined)	0.25 (≈ 0.473 µM)	4 (≈ 7.57 µM)	4 (≈ 7.57 µM)	8 (≈ 15.1 µM)	4 (≈ 7.57 µM)	0.467 (≈ 0.884 µM)	0.25 (≈ 0.473 µM)	4 (≈ 7.57 µM)	> 128	128 (≈ 242 µM)	128 (≈ 242 µM)	8 (≈ 15.1 µM)	16 (≈ 30.3 µM)	128 (≈ 242 µM)	128 (≈ 242 µM)	128 (≈ 242 µM)	128 (≈ 242 µM)	128 (≈ 242 µM)	4 (≈ 7.57 µM)	4 (≈ 7.57 µM)	MIC (Pseudomonas aeruginosa [21]): 16 µg/mL (≈ 30.3 µM); MIC (Pseudomonas aeruginosa [22]): 16 µg/mL (≈ 30.3 µM); MIC (Pseudomonas aeruginosa [23]): 16 µg/mL (≈ 30.3 µM); MIC (Pseudomonas aeruginosa [24]): 16 µg/mL (≈ 30.3 µM); MIC (Staphylococcus aureus [25]): 0.015 µg/mL (≈ 0.0284 µM); MIC (Staphylococcus aureus [26]): 4 µg/mL (≈ 7.57 µM); MIC (Staphylococcus aureus [27]): 0.06 µg/mL (≈ 0.114 µM); MIC (Staphylococcus aureus [28]): 0.03 µg/mL (≈ 0.0568 µM); MIC (Staphylococcus aureus [29]): 0.125 µg/mL (≈ 0.237 µM); MIC (Staphylococcus aureus [30]): 128 µg/mL (≈ 242 µM); MIC (Staphylococcus aureus [31]): 4 µg/mL (≈ 7.57 µM); MIC [32]: 128 µg/mL (≈ 242 µM); MIC [33]: 16 µg/mL (≈ 30.3 µM); MIC [34]: 8 µg/mL (≈ 15.1 µM); MIC [35]: 4 µg/mL (≈ 7.57 µM); MIC [36]: 8 µg/mL (≈ 15.1 µM); MIC (Streptococcus pneumoniae): 0.015 µg/mL (≈ 0.0284 µM); MIC (Enterococcus faecalis [37]): 64 µg/mL (≈ 121 µM)

— ChEMBL document CHEMBL3632558, “Synthesis, antimycobacterial and antibacterial activity of l-[(1R,2S)-2-fluorocyclopropyl]naphthyridone derivatives containing an oxime-functionalized pyrrolidine moiety” (2015)
